T cruzi growth-1: T. cruzi proliferation inhibition. T. cruzi beta-gal in NIH3T3, GalScreen luminescence, 90 h. inhibition, % at 8.34 µM. 5.9% of 77,000 active. AID 624255;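 active = mean inhibition above about 93%, with at least 55% of replicates each passing it, limit read from the data, passing the limit was not always enough; inconclusive = only one of those two conditions holds; inactive = neither condition holds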
IDH1 R132H inh: IDH1 R132H (human) inhibition; IDH1 R132H reductase, diaphorase/resazurin fluorescence, 60 min; O75874; 0.18% of 70,000 active; inhibition, % at 10 µM; in the data active = inhibition above about 34%; inconclusive = no clear call, values can overlap the other calls; inactive = below about 11%;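 note: 0% = DMSO and 100% = no enzyme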
GASC1 inh: inhibitors of human demethylase GASC-1 KDM4C | Q9H3R0 | GST-KDM4C 2-372, H3K9me3 peptide, LANCE TR-FRET | inhibition, % at 12.5 µM | 0.15% of 96,000 active;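 active = mean replicate inhibition above about 25%, with at least 55% of replicates also reaching it, limit read from the data, passing the limit was not always enough; inconclusive = only one of those two conditions met; inactive = neither condition met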
Target sequence (Q9H3R0 2-372 limits assumed): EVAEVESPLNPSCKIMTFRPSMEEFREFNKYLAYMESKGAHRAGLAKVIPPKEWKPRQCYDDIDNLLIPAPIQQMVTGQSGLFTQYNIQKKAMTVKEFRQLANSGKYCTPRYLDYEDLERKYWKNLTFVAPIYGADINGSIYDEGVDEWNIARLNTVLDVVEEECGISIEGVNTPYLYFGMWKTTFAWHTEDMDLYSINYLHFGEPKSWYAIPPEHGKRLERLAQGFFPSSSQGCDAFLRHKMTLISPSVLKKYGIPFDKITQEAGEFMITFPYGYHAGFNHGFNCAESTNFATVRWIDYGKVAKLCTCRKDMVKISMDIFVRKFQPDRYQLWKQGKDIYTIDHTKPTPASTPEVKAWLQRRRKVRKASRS
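Material: N-terminal GST-fused human GASC-1 (KDM4C) fragment, residues 2-372. Input: 10 nM enzyme. Incubation: enzyme reaction 30 min, then detection 60 min, both room temperature. Doses: one test concentration per compound. Read-out basis: inhibition from TR-FRET ratio decrease. Detection: LANCE TR-FRET, excitation 340 nm, emissions 618 and 671 nm.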
T cruzi growth-2: Trypanosoma cruzi proliferation inhibition; inhibition, % at 8.35 µM; shares compounds with T cruzi growth-1; T. cruzi beta-gal in NIH3T3, GalScreen luminescence, 90 h; 72% of 5,600 active; AID 651739;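 active = mean replicate inhibition above about 95% and at least 55% of replicates individually reaching it, limit read from the data; inconclusive = only one of the two criteria is met; inactive = neither criterion is met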
T cruzi growth-3: blocks T. cruzi growth in NIH3T3 host cells; shares compounds with T cruzi growth-1; T. cruzi beta-gal in NIH3T3, GalScreen luminescence, 90 h; inhibition, % at 2.09 µM; 21% of 5,600 active; AID 651740;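 active = mean inhibition above about 95%, with at least 55% of replicates also reaching it, limit read from the data; inconclusive = meets just one of the two conditions; inactive = meets neither condition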;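 note: plate controls were neutral control median for no effect and positive control median for full effect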
NIH3T3 tox: NIH/3T3 (mouse) viability loss. shares compounds with T cruzi growth-1. NIH/3T3 viability, CellTiter-Glo ATP luminescence, 90 h. cytotoxicity (signal decrease), % at 8.35 µM. 14% of 5,600 active. AID 651742;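 active = mean signal decrease across replicates above about 35% based on untreated-well scatter, with enough replicates individually passing, limit read from the data; inconclusive = no rule stated though some were filed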;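 note: 0% = median of neutral control wells and 100% = median of positive control wells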
3T3 cytotox 2: kills mouse NIH/3T3 fibroblasts; shares compounds with T cruzi growth-1; 56% of 5,600 active; NIH/3T3 viability, CellTiter-Glo ATP luminescence, 90 h; inhibition, % at 24.9 µM;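 active = mean loss of cell viability signal at or above a set limit, and enough replicates individually reaching it; inconclusive = meets only the mean limit or only the replicate share; inactive = meets neither condition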;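 note: 0% = median of neutral control wells and 100% = median of positive control wells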
An asterisk follows results filed as active; ? = inconclusive; / = no result shown. Only a selection was taken, and hits are over-represented in it overall.

SMILES | T cruzi growth-1 | IDH1 R132H inh | GASC1 inh | T cruzi growth-2 | T cruzi growth-3 | NIH3T3 tox | 3T3 cytotox 2
CCn1c(SCC(=O)Nc2c(F)cc(F)cc2Br)nnc1-c1ccccc1F | / | 0 | / | / | / | / | /
CO[C@H]1CN(C)C(=O)c2cc(NC(=O)Nc3cc(F)ccc3F)ccc2OC[C@H](C)NC[C@@H]1C | ? | 0 | 2 | 9 | -46 | 5 | 23
N#C[C@H]1[C@@H](c2ccc(C#CC3CCCC3)cc2)[C@@H](CO)N1S(=O)(=O)Cc1ccccc1 | 89 | 0 | 1 | / | / | / | /
CCOc1ccccc1NC(=O)C(C)N1c2cccc3cccc(c23)S1(=O)=O (stereo not given) | / | 1 | / | / | / | / | /
COc1ccc(CN(C)C[C@H]2OCCCC[C@H](C)Oc3ccc(NC(=O)C4CCCCC4)cc3C(=O)N([C@@H](C)CO)C[C@H]2C)cc1 | 102* | -1 | 2 | ? | 71 | -2 | 27*
O=C(C1CC1)N1[C@@H](CO)[C@@H](c2ccccc2)C12CN(Cc1cccc(Cl)c1)C2 | / | / | 3 | / | / | / | /
C[C@@H]1CCCCO[C@@H](CN(C)Cc2ccccc2)[C@H](C)CN([C@@H](C)CO)C(=O)c2cc(NC(=O)Nc3cccc4ccccc34)ccc2O1 | 107* | -12 | -2 | 103* | 104* | 6 | 106*
C[C@H](CO)N1C[C@H](C)[C@@H](CN(C)Cc2ccc(Oc3ccccc3)cc2)Oc2ccc(N(C)C)cc2CC1=O | 116* | 0 | 1 | 114* | 82 | 15 | 106*
O=C(c1ccc(F)cc1)N1CCCCN2[C@@H](CO)[C@H](c3ccc(/C=C/c4ccccc4)cc3)[C@@H]2C1 | 112* | / | -1 | 95* | 76 | 60* | 103*
O=C(Nc1ccc(S(=O)(=O)Nc2ccccc2Oc2ccc(Cl)cc2Cl)cc1)C1CC1 | / | 0 | / | / | / | / | /
O=C(c1cccc(F)c1)N1CCCCN2[C@H](C1)[C@@H](c1ccc(/C=C/c3ccccc3)cc1)[C@@H]2CO | 111* | / | 1 | 92 | 83 | 54* | 39*
COC(=O)c1cc(NC(=O)COc2ccc(C)cc2)cc(C(=O)OC)c1 | / | -1 | / | / | / | / | /
COc1ccc(C#Cc2ccc3c(c2)[C@@H]2[C@@H](CCN2C(=O)C2CC2)[C@H](CO)N3)cc1 | / | / | -2 | / | / | / | /
OC[C@@H]1[C@@H](c2ccc(C#Cc3ccccc3F)cc2)[C@@H]2CN(CC3CCOCC3)CCCCN12 | 72 | / | -2 | / | / | / | /
CCc1ccc(C(Nc2cc(C)ccn2)c2ccc3cccnc3c2O)cc1 (stereo not given) | / | 0 | / | / | / | / | /
C[C@H](CO)N1C[C@H](C)[C@H](CN(C)Cc2ccccn2)Oc2cc(C#CCN(C)C)ccc2S1(=O)=O | 89 | 2 | 5 | / | / | / | /
O=C(N/N=C/c1ccc(O)c(F)c1)c1ccccn1 | / | 0 | / | / | / | / | /
CC(C)C#Cc1ccc2c(c1)O[C@@H](CN(C)C(=O)c1cccc(F)c1)[C@@H](C)CN([C@@H](C)CO)S2(=O)=O | 95 | 0 | 0 | / | / | / | /
C[C@@H]1CN([C@@H](C)CO)S(=O)(=O)c2ccc(C#CC(C)(C)O)cc2O[C@H]1CN(C)Cc1ccc(-c2ccccc2)cc1 | 118* | / | 1 | 91 | 113* | 116* | 107*
C[C@H](CO)N1C[C@H](C)[C@H](CN(C)C(=O)Nc2ccc3c(c2)OCO3)OCCCC[C@H](C)Oc2ccc(NC(=O)Nc3cccc4ccccc34)cc2C1=O | 62 | 1 | -2 | / | / | / | /
C[C@@H]1CN([C@H](C)CO)C(=O)c2cc(NC(=O)C3CCCCC3)ccc2O[C@H]1CN(C)Cc1ccc(C(F)(F)F)cc1 | 53 | / | 1 | / | / | / | /
C[C@H](NC(=O)C[C@@H]1CC[C@@H]2[C@H](COC[C@H](O)CN2Cc2ccc(C(F)(F)F)cc2)O1)c1ccccc1 | 168* | / | 0 | 79 | 6 | -3 | 23
C/C=C/c1ccc([C@H]2[C@@H](CO)N3CCCCN(C(=O)Nc4cc(F)ccc4F)C[C@H]23)cc1 | 102* | / | 3 | 111* | 62 | 10 | 104*
C[C@H](CO)N1C[C@H](C)[C@@H](CN(C)Cc2ccc(C(=O)O)cc2)OCc2cnnn2CCCC1=O | / | 1 | 0 | / | / | / | /
C=CC(C)(C)[C@@]12C[C@H]3C(=O)Nc4ccccc4C(=O)N3[C@@H]1Nc1ccccc12 | / | 0 | / | / | / | / | /
SMILES | T cruzi growth-1 | IDH1 R132H inh | GASC1 inh | T cruzi growth-2 | T cruzi growth-3 | NIH3T3 tox | 3T3 cytotox 2
O=C(CSc1n[nH]c(-c2ccc(Cl)cc2Cl)n1)N1CCc2ccccc21 | / | 0 | / | / | / | / | /
CC(C)NC(=O)N1[C@H](C#N)[C@@H](c2ccc(C#CC3CC3)cc2)[C@@H]1CO | ? | / | 1 | 109* | 82 | 9 | 7
C[C@@H]1CN([C@H](C)CO)C(=O)c2cc(N(C)C)ccc2O[C@@H](C)CCCCO[C@H]1CN(C)Cc1ccc(C(F)(F)F)cc1 | 120* | / | 0 | 99* | 113* | 7 | 106*
COc1ccc(-c2nc(SCc3cc(Cl)ccc3OC)n[nH]2)cc1 | / | -1 | / | / | / | / | /
C[C@H](CO)N1C[C@H](C)[C@H](CN(C)C(=O)Nc2ccc3c(c2)OCO3)OCCCC[C@H](C)Oc2ccc(NS(=O)(=O)c3ccccc3)cc2C1=O | 101* | -2 | 0 | 107* | 40 | 6 | -5
C[C@@H]1CN([C@H](C)CO)C(=O)c2cc(C#CC3CCCC3)cnc2O[C@H]1CN(C)C(=O)Nc1ccccc1 | 99* | / | -1 | 104* | 43 | -6 | 2
CSc1ccccc1NC(=O)CN(c1ccc(C)c(Cl)c1)S(C)(=O)=O | / | 0 | / | / | / | / | /
C[C@H]1CN([C@@H](C)CO)S(=O)(=O)c2ccc(C#CC3CC3)cc2O[C@@H]1CN(C)Cc1cccc(F)c1 | / | -2 | 1 | / | / | / | /
O=C(C[C@@H]1CC[C@@H]2[C@H](COC[C@@H](O)CN2Cc2ccccc2F)O1)NCc1ccccc1F | 4 | / | 0 | / | / | / | /
C[C@@H]1CCCCO[C@H](CN(C)C(=O)Nc2ccc(C(F)(F)F)cc2)[C@@H](C)CN([C@H](C)CO)C(=O)c2cc(NC(=O)Nc3ccc(F)cc3)ccc2O1 | ? | 0 | 0 | / | / | / | /
CC(C)NC(=O)N1[C@H](C#N)[C@H](c2ccc(-c3ccc(F)cc3)cc2)[C@@H]1CO | ? | / | 1 | 96* | 109* | 3 | 15
O=C(c1ccccc1)c1cc(Br)ccc1NC(=O)C1CC=CCC1C(=O)O (stereo not given) | / | 0 | / | / | / | / | /
CO[C@@H]1CN(C)C(=O)c2ccc(NC(=O)C3CC3)cc2OC[C@@H](C)N(C(=O)c2ccccn2)C[C@@H]1C | 40 | 0 | -1 | / | / | / | /

High-throughput results: PubChem BioAssay, Broad Institute
